We go through three compounds from ChEMBL document CHEMBL4118248, “Small Molecule Proprotein Convertase Subtilisin/Kexin Type 9 (PCSK9) Inhibitors: Hit to Lead Optimization of Systemic Agents” (J Med Chem, 2018).

Structures are written as SMILES. Some results are limits rather than exact numbers.

Cytochrome P450 3A4, sequence (P08684 whole entry): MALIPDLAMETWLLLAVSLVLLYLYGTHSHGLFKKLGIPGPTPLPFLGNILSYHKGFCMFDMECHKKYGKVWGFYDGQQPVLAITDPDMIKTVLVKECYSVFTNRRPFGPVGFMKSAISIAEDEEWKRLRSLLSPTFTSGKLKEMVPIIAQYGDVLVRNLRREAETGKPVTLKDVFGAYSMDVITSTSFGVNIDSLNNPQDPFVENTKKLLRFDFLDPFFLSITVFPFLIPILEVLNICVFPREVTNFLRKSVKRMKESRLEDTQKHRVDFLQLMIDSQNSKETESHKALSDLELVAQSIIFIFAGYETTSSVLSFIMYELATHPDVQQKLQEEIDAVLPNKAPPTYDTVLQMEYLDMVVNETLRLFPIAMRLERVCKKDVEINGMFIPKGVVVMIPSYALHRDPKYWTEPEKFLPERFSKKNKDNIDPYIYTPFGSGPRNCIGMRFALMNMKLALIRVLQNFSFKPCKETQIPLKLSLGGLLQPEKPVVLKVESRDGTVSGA
Cytochrome P450 2C9, sequence (P11712 whole entry): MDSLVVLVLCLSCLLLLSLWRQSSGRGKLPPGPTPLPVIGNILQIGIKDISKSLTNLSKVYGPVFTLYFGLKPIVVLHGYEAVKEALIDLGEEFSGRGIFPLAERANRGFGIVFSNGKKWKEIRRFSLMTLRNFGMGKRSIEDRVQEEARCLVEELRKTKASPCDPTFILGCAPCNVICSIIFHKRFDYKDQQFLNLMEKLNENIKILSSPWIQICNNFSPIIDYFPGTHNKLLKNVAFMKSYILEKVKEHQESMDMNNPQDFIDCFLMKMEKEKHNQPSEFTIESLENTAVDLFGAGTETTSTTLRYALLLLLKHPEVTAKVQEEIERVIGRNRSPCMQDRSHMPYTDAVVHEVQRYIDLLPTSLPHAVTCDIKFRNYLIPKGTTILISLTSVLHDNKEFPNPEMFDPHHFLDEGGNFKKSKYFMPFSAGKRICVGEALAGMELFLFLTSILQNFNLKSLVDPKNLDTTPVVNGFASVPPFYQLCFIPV

The first data set has as its system Rattus norvegicus. Put plainly: Toxicity in Crl:CD(SD) rat assessed as single cell necrosis in crypt cells in ileum at 50 mg/kg/day, po daily via gavage for 14 days measured on day 15 post last dose. It counts as organism-based. Conditions: in vivo, 336 h.
For the compound `Cc1cnc2c(c1)nnn2-c1ccc(C(=O)N(c2ncccc2Cl)[C@@H]2CCCNC2)cc1`, the Activity entry was “Non-Toxic”.
Regarding `O=C(c1ccc(-n2nnc3cccnc32)cn1)N(c1ncccc1Cl)[C@@H]1CCCNC1`, the Activity entry was “Non-Toxic”.

A further data set deals with Rattus norvegicus. Briefly: Toxicity in Crl:CD(SD) rat assessed as hepatocyte vacuolation at 50 mg/kg/day, po daily via gavage for 14 days measured on day 15 post last dose. The data set is classed as organism-based. As to conditions: in vivo, 336 h. The essentials:
(§1)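 Male rats, 5 per group, given vehicle or compound at 50 mg/kg/day by oral gavage for 14 days. Mortality, clinical signs and hematology monitored throughout. Necropsy on day 15 with microscopy of bone marrow, ileum, duodenum, jejunum and liver. Toxicokinetics at 1, 3, 6 and 24 h post-dose on day 14.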
Consider `Cc1cnc2c(c1)nnn2-c1ccc(C(=O)N(c2ncccc2Cl)[C@@H]2CCCNC2)cc1`, for which the Activity entry is given as “Toxic”.

Another data set concerns the target Cytochrome P450 3A4 (Homo sapiens, UniProt P08684). Briefly: Inhibition of CYP3A4 (unknown origin). It counts as ADME.
Conditions: not given
The method in brief:
(§2)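 Inhibition of CYP1A2, 2D6, 2C9 and 3A4 reported as IC50, or as percent inhibition at 3 µM.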
Consider `Cc1cncc(-c2ccc(C(=O)N(c3ncccc3Cl)[C@@H]3CCCNC3)cc2)n1`, for which the IC50 was greater than 30 µM.

The next data set concerns the target 80S Ribosome. Briefly: Binding affinity to 80S ribosome in human HuH7 cells harboring pCMV-truncated human PCSK9 (1 to 152 residues)-proLuc assessed as inhibition of PCSK9 mRNA translation after overnight incubation by luciferase reporter gene assay. The data set is classed as cell-based. Conditions: huh-7. The method in brief:
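Huh7 cells stably carry human PCSK9 prodomain (aa 1-152) fused to firefly luciferase (aa 2-550) in pcDNA3.1, kept under 900 µg/mL Geneticin. Plated 10,000/well in phenol red-free DMEM/10% FBS and left 4 h, then compound added (top final 20 µM, 0.5% DMSO). Incubated overnight at 37 °C, luminescence read with SteadyGlo.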
Consider `Cc1cnc2c(c1)nnn2-c1ccc(C(=O)N(c2ncccc2Cl)[C@@H]2CCCNC2)cc1`, for which the IC50 was determined as 0.41 µM.
On the same count and under the same terms, next, `O=C(c1ccc(-n2nnc3cccnc32)cn1)N(c1ncccc1Cl)[C@@H]1CCCNC1`: 0.71 µM.

The target in a further data set is T1, Cytochrome P450 1A2 (Homo sapiens, UniProt P05177).
T1 sequence (P05177 whole entry): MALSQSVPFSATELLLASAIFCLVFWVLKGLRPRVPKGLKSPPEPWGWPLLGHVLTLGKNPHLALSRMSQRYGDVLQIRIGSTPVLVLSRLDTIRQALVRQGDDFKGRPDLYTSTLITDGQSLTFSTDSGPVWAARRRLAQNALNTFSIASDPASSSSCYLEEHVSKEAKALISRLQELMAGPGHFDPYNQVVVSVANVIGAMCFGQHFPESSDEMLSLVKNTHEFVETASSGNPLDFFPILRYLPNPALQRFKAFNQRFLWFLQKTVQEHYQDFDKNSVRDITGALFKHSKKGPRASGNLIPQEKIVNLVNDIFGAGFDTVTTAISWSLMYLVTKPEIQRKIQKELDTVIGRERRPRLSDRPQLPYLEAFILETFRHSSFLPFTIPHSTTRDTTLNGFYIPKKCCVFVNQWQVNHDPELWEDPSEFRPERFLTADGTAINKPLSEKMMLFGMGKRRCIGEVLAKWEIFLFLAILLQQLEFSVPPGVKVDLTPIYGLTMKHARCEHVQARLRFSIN
Briefly: Inhibition of CYP1A2 (unknown origin). It counts as ADME.
Conditions: not given
The method in brief: as §2
Take `Cc1cncc(-c2ccc(C(=O)N(c3ncccc3Cl)[C@@H]3CCCNC3)cc2)n1`: the half-maximal inhibitory concentration (IC50) was greater than 30 µM.

The target of the next data set is Cytochrome P450 2D6 (Homo sapiens, UniProt P10635). Briefly: Inhibition of CYP2D6 (unknown origin). It counts as ADME.
Cytochrome P450 2D6, sequence (P10635 whole entry): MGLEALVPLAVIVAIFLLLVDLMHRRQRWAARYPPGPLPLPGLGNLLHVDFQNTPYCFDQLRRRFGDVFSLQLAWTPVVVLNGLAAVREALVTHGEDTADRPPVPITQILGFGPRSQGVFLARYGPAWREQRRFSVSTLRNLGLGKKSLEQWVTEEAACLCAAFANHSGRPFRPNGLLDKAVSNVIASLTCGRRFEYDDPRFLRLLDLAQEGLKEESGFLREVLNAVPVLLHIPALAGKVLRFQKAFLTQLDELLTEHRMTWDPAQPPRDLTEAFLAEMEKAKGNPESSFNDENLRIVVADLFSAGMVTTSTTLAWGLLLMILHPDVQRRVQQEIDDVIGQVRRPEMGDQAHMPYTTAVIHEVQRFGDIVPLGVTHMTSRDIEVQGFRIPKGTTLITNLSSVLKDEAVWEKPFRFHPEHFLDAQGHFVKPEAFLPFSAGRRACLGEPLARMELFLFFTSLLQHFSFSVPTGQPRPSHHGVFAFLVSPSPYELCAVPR
Conditions: not given
The essentials:
as §2
Compound `Cc1cncc(-c2ccc(C(=O)N(c3ncccc3Cl)[C@@H]3CCCNC3)cc2)n1` registered a half-inhibitory concentration (IC50) greater than 30 µM.

The target in another data set is T2, Voltage-gated inwardly rectifying potassium channel KCNH2 (Homo sapiens, UniProt Q12809). Put plainly: Inhibition of human ERG by patch clamp method.
T2 sequence (Q12809 whole entry): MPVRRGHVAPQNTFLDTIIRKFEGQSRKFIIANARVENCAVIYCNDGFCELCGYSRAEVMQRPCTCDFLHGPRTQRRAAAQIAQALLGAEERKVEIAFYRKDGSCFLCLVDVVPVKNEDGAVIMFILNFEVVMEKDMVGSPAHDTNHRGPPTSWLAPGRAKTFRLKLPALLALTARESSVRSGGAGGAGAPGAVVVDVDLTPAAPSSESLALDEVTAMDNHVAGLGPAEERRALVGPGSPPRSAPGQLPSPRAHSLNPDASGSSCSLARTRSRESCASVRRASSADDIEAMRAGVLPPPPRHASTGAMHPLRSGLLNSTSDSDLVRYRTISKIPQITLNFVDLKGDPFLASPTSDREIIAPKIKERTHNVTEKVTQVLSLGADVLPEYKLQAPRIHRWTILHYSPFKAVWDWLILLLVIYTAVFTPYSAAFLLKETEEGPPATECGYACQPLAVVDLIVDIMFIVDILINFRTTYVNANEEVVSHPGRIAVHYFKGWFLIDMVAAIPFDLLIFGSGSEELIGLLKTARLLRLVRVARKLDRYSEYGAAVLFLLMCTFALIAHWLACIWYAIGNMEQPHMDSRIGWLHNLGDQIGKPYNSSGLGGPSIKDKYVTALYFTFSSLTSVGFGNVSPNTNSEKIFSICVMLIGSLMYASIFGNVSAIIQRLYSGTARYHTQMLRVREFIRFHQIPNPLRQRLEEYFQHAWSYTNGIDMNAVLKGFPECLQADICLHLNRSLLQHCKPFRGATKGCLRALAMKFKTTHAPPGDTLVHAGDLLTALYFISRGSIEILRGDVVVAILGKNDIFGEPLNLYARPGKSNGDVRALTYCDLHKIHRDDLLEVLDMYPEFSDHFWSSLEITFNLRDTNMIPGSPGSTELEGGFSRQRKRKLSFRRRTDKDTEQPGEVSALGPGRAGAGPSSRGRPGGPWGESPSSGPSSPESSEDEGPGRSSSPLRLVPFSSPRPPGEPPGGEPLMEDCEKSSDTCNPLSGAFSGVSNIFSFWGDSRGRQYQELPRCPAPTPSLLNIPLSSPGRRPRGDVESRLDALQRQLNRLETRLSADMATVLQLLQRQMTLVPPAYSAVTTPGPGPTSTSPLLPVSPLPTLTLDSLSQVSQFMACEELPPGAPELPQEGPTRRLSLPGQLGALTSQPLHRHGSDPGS
Conditions: not given
The compound `Cc1cncc(-c2ccc(C(=O)N(c3ncccc3Cl)[C@@H]3CCCNC3)cc2)n1` yielded a half-maximal inhibitory concentration (IC50) of 59.8 µM.

Tested on in a further data set: not listed separately
Put plainly: Permeability from apical to basolateral side in MDCK cells harboring MDR1. The data set is classed as ADME, cell-based, Canis lupus familiaris. Conditions: dog, read-out: permeability. The essentials:
(§3)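 Bidirectional permeability across MDR1-transfected MDCK monolayers, apical-to-basolateral and basolateral-to-apical; Papp reported in 10^-6 cm/s.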
Take `Cc1cncc(-c2ccc(C(=O)N(c3ncccc3Cl)[C@@H]3CCCNC3)cc2)n1`: the Papp A→B worked out at 0.7 ×10⁻⁶ cm/s.

Another data set concerns the target Cytochrome P450 2C9 (Homo sapiens, UniProt P11712). Put plainly: Inhibition of CYP2C9 (unknown origin). The data set is classed as ADME.
Conditions: not given
The method in brief: as §2
Compound `Cc1cncc(-c2ccc(C(=O)N(c3ncccc3Cl)[C@@H]3CCCNC3)cc2)n1` had a half-inhibitory concentration (IC50) greater than 30 µM.

For another data set, the target named is 80S Ribosome. Briefly: Binding affinity to 80S ribosome in human HuH7 cells assessed as inhibition of PCSK9 mRNA translation after overnight incubation by ELISA. The data set is classed as cell-based. As to conditions: huh-7. The method in brief: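 Huh7 cells kept in high-glucose DMEM, 10% BSA-free FBS, 2 mM L-glutamine, pen/strep at 37 °C, 5% CO2. Plated 7,500/well with compound or vehicle and incubated overnight (16-20 h). Secreted PCSK9 in the medium read by AlphaLISA: two antibodies to different mature-PCSK9 epitopes, biotinylated antibody 3 nM final, acceptor beads 10 µg/mL, 0.5 h rt; streptavidin donor beads 40 µg/mL, 1 h rt.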
`Cc1cnc2c(c1)nnn2-c1ccc(C(=O)N(c2ncccc2Cl)[C@@H]2CCCNC2)cc1`: the IC50 stood at 0.78 µM.
In the case of `O=C(c1ccc(-n2nnc3cccnc32)cn1)N(c1ncccc1Cl)[C@@H]1CCCNC1`, the 50% inhibitory concentration (IC50) is 1.44 µM.
For the compound `Cc1cncc(-c2ccc(C(=O)N(c3ncccc3Cl)[C@@H]3CCCNC3)cc2)n1`, the IC50 was determined as 2.82 µM.

The target of a further data set is T2, Voltage-gated inwardly rectifying potassium channel KCNH2. Briefly: Inhibition of dofetilide binding to human ERG by fluorescence polarization assay.
Conditions: not given
In turn, `Cc1cnc2c(c1)nnn2-c1ccc(C(=O)N(c2ncccc2Cl)[C@@H]2CCCNC2)cc1` returned a Ki of 3.3 µM. This lies in the single-digit micromolar range.
Take `O=C(c1ccc(-n2nnc3cccnc32)cn1)N(c1ncccc1Cl)[C@@H]1CCCNC1`: the Ki worked out at 28.8 µM.
`Cc1cncc(-c2ccc(C(=O)N(c3ncccc3Cl)[C@@H]3CCCNC3)cc2)n1` came in with an inhibitory constant (Ki) of 38.2 µM.

Tested on in another data set: not listed separately
Briefly: Intrinsic clearance in human liver microsomes. The data set is classed as ADME, microsome. As to conditions: read-out: CLH.
Turning to `Cc1cnc2c(c1)nnn2-c1ccc(C(=O)N(c2ncccc2Cl)[C@@H]2CCCNC2)cc1`, the microsomal CLint came out at 8.8 µL/min/mg.
Consider `O=C(c1ccc(-n2nnc3cccnc32)cn1)N(c1ncccc1Cl)[C@@H]1CCCNC1`, for which the microsomal CLint was less than 8 µL/min/mg.
Regarding `Cc1cncc(-c2ccc(C(=O)N(c3ncccc3Cl)[C@@H]3CCCNC3)cc2)n1`, the microsomal CLint is less than 8 µL/min/mg.

In a further data set the test system is Bone marrow cell. Put plainly: Cytotoxicity against rat bone marrow cells assessed as reduction in cell viability after 72 hrs by CellTiter-Glo assay. It counts as cell-based.
Conditions: not given
Consider `Cc1cnc2c(c1)nnn2-c1ccc(C(=O)N(c2ncccc2Cl)[C@@H]2CCCNC2)cc1`, for which the 50% inhibitory concentration (IC50) was greater than 19.7 µM.
Still for that read-out and setting: next, `O=C(c1ccc(-n2nnc3cccnc32)cn1)N(c1ncccc1Cl)[C@@H]1CCCNC1`: greater than 12.7 µM; `Cc1cncc(-c2ccc(C(=O)N(c3ncccc3Cl)[C@@H]3CCCNC3)cc2)n1`: 43.7 µM.

Tested on in a further data set: not listed separately
Briefly: Fraction unbound in rat plasma. It counts as ADME, cell-free.
Conditions: not given
The essentials:
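Unbound fraction measured in rat plasma.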
`Cc1cncc(-c2ccc(C(=O)N(c3ncccc3Cl)[C@@H]3CCCNC3)cc2)n1` yielded a fraction unbound of 0.41.

Tested on in another data set: not listed separately
Briefly: Intrinsic clearance in rat liver microsomes. The data set is classed as ADME, microsome. As to conditions: read-out: CLH.
As to `Cc1cnc2c(c1)nnn2-c1ccc(C(=O)N(c2ncccc2Cl)[C@@H]2CCCNC2)cc1`, the microsomal CLint is 16.5 µL/min/mg.
Regarding `O=C(c1ccc(-n2nnc3cccnc32)cn1)N(c1ncccc1Cl)[C@@H]1CCCNC1`, the microsomal CLint was 15.3 µL/min/mg.

The next data set deals with Rattus norvegicus. Briefly: Toxicity in Crl:CD(SD) rat assessed as discolored/mottled liver at 50 mg/kg/day, po daily via gavage for 14 days measured on day 15 post last dose. The data set is classed as organism-based. Conditions: in vivo, 336 h. The method in brief: as §1
Turning to `Cc1cnc2c(c1)nnn2-c1ccc(C(=O)N(c2ncccc2Cl)[C@@H]2CCCNC2)cc1`, the Activity entry was “Toxic”.
As to `O=C(c1ccc(-n2nnc3cccnc32)cn1)N(c1ncccc1Cl)[C@@H]1CCCNC1`, the Activity result was “Toxic”.

Tested on in another data set: not listed separately
Put plainly: Lipophilicity, log D of the compound by shake flask method. The data set is classed as physicochemical. As to conditions: octanol/water. The essentials: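 LogD measured by the shake-flask method.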
`Cc1cnc2c(c1)nnn2-c1ccc(C(=O)N(c2ncccc2Cl)[C@@H]2CCCNC2)cc1` had a log distribution coefficient (logD) of 1.2.
`O=C(c1ccc(-n2nnc3cccnc32)cn1)N(c1ncccc1Cl)[C@@H]1CCCNC1` gave a logD of 0.3.
`Cc1cncc(-c2ccc(C(=O)N(c3ncccc3Cl)[C@@H]3CCCNC3)cc2)n1`: the log distribution coefficient (logD) fell in the range of 0.8 to 1.37.

Tested on in a further data set: not listed separately
Put plainly: Permeability from basolateral to apical side in MDCK cells harboring MDR1. It counts as ADME, cell-based, Canis lupus familiaris. As to conditions: dog, read-out: permeability. The essentials:
as §3
On to `Cc1cncc(-c2ccc(C(=O)N(c3ncccc3Cl)[C@@H]3CCCNC3)cc2)n1`, for which the Papp B→A stood at 20 ×10⁻⁶ cm/s.

Tested on in another data set: not listed separately
Briefly: Apparent permeability in RRCK cells. It counts as ADME, cell-based, Canis lupus familiaris, MDCKII-LE. As to conditions: dog, MDCK. The essentials: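 Passive permeability measured in RRCK cells, a modified Madin-Darby canine kidney line; Papp reported in 10^-6 cm/s.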
Regarding `Cc1cncc(-c2ccc(C(=O)N(c3ncccc3Cl)[C@@H]3CCCNC3)cc2)n1`, the Papp came out at 10.5 ×10⁻⁶ cm/s.
